We go through three compounds from publication PMC6754270 (Cell chemical biology, 2019).

Values joined by “and” are separate entries in the source; they are usually repeats but may differ in a detail not shown here. Equal values may be shown once. Read-outs that look alike come from different tables or passages of the source.

Broadly, the IC50 is the concentration that inhibits the measured activity by half. Low readings indicate greater potency, high ones weaker potency.

Test [1] has as its target spastin-Q488V (aa 209–758) (Drosophila melanogaster, UniProt Q8I0P1, Q488V). Description: Steady-state ATPase activity, NADH-coupled assay, spastin-Q488V. It is filed as biochemical. The conditions noted are these: for Change in inhibitor potency, Q488V (N-loop) vs wild-type: ATPase assay, compound 4: reduction in potency.
For test [2], the target named is spastin-AAA-Q488V (aa 445–758) (Drosophila melanogaster, UniProt Q8I0P1, Q488V). Description: Differential scanning fluorimetry, spastin-AAA-Q488V. Type of test: binding. Conditions: 100 µM compound, vs DMSO, n=2. In general terms: DSF heats the sample and reads unfolding from a dye or from intrinsic fluorescence.
The target of test [3] is spastin-AAA-T692A (aa 445–758) (Drosophila melanogaster, UniProt Q8I0P1, T692A). Description: Differential scanning fluorimetry, spastin-AAA-T692A. It is filed as binding. Conditions: 100 µM compound, vs DMSO, n=2.
The target in test [4] is T1, fidgetin-like 1 (Hs-FIGL1) (Homo sapiens, UniProt Q6PIW4).
T1 sequence (Q6PIW4 1-674): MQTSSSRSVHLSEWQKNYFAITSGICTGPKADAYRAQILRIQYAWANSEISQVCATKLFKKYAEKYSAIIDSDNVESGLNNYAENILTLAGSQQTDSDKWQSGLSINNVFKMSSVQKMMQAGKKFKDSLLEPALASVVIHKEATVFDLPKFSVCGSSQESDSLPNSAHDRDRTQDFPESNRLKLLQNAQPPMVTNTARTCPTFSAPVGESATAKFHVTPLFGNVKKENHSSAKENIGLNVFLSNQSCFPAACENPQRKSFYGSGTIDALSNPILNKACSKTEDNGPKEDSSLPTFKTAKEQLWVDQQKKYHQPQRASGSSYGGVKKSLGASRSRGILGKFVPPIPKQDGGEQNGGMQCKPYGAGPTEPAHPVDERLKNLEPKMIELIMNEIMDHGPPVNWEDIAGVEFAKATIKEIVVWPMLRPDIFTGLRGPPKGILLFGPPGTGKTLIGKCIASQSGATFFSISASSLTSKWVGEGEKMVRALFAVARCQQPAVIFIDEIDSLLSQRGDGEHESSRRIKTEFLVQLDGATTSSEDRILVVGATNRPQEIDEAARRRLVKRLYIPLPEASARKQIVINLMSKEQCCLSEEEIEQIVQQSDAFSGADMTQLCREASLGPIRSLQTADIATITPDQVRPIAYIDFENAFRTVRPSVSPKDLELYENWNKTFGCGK
Description: Steady-state ATPase activity of fidgetin-like 1. It is filed as biochemical, H. sapiens. Conditions: 2 µM compound, 0.5 mM MgATP, n=2.

Test [5] addresses spastin-AAA-N527C (aa 445–758) (Drosophila melanogaster, UniProt Q8I0P1, N527C). Briefly: Differential scanning fluorimetry, spastin-AAA-N527C. Type of test: binding. Conditions: 100 µM compound, vs DMSO, n=2.
Test [6] concerns the target spastin-N527C (aa 209–758) (Drosophila melanogaster, UniProt Q8I0P1, N527C). Description: Steady-state ATPase activity, NADH-coupled assay, spastin-N527C. It is filed as biochemical. The conditions noted are these: for Change in inhibitor potency, N527C (P-loop) vs wild-type: ATPase assay, compound 4: reduction in potency.
Test [7] addresses T2, katanin (Xl-katanin) (Xenopus laevis, UniProt Q9PUL2). Briefly: Steady-state ATPase activity of katanin. It is filed as biochemical, X. laevis. Conditions: 2 µM compound, 0.5 mM MgATP, n=2.
Test [8] has as its target T3, spastin-AAA-WT (aa 445–758) (Drosophila melanogaster, UniProt Q8I0P1).
T3 sequence (Q8I0P1 445-758): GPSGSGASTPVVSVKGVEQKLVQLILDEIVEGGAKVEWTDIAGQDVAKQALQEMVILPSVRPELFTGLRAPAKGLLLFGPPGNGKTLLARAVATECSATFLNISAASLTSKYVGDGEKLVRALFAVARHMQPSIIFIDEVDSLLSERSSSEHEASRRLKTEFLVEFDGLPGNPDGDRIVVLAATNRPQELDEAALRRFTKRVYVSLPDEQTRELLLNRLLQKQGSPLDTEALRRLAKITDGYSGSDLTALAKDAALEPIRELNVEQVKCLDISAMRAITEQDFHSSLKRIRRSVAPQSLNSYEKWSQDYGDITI
Description: Differential scanning fluorimetry, spastin-AAA-WT. Type of test: binding. The conditions noted are these: 100 µM compound, vs DMSO, n=2. The essentials:
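Drosophila spastin AAA domain (aa 445–758), expressed as a GST fusion in E. coli Rosetta, protease-cleaved and purified by anion exchange and gel filtration. Tm taken as minimum of first-derivative melt curve; n=2, range shown.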

Test [9] addresses T4, spastin-WT (Drosophila melanogaster spastin, aa 209–758) (Drosophila melanogaster, UniProt Q8I0P1).
T4 sequence (Q8I0P1 209-758): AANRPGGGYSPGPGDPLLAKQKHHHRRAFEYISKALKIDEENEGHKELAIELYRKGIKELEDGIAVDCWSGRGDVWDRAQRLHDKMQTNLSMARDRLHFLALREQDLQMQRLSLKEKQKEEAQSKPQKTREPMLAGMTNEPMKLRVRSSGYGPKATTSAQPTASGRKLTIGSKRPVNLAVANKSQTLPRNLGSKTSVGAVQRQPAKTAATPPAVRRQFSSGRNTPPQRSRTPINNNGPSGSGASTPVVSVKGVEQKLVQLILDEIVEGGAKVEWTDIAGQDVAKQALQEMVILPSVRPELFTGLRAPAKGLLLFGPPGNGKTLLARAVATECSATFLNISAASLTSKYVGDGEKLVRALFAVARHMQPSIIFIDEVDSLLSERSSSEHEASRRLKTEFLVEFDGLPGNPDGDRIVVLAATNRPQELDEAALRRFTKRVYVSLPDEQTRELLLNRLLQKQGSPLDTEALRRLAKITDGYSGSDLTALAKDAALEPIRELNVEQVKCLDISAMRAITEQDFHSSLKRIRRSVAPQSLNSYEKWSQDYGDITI
Briefly: Steady-state ATPase activity, NADH-coupled assay, spastin-WT. It is filed as biochemical.

A further test deals with T5, VPS4B (Hs-VPS4B) (Homo sapiens, UniProt O75351).
T5 sequence (O75351 1-444): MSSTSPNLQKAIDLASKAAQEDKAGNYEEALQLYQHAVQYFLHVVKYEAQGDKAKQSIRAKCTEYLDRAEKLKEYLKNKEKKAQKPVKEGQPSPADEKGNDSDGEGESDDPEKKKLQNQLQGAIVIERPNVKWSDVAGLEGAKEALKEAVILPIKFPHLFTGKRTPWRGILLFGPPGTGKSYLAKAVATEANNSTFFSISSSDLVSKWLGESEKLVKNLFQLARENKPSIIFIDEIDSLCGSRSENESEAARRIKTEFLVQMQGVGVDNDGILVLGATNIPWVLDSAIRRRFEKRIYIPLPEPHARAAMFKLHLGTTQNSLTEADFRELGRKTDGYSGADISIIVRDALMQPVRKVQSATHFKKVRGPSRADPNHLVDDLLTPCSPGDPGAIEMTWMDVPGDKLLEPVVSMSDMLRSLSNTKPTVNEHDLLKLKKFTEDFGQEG
Description: Steady-state ATPase activity of VPS4B. Type of test: biochemical, H. sapiens. The conditions noted are these: 2 µM compound, 0.5 mM MgATP, n=2.

Test [10] addresses spastin-T692A (aa 209–758) (Drosophila melanogaster, UniProt Q8I0P1, T692A). Description: Steady-state ATPase activity, NADH-coupled assay, spastin-T692A. It is filed as biochemical. Conditions: for Change in inhibitor potency, T692A (sensor-II) vs wild-type: ATPase assay, compound 1: increase in potency.
Test [11] has as its target T4, spastin-WT (Drosophila melanogaster spastin, aa 209–758). The conditions noted are these: ref Cupido et al., 2019; cited from earlier work.
Test [12] has as its target T1, fidgetin-like 1 (Hs-FIGL1). Conditions: ref Cupido et al., 2019; cited from earlier work.
Test [13] concerns the target T2, katanin (Xl-katanin). Conditions: ref Cupido et al., 2019; cited from earlier work.
The subject of a further test is human VCP/p97 T688A. The conditions noted are these: sensor-II variability hot-spot mutation; ref Anderson et al., 2015; cited from earlier work.

Chain of spastin-Q488V (aa 209–758) (Q8I0P1 209-758 Q488V): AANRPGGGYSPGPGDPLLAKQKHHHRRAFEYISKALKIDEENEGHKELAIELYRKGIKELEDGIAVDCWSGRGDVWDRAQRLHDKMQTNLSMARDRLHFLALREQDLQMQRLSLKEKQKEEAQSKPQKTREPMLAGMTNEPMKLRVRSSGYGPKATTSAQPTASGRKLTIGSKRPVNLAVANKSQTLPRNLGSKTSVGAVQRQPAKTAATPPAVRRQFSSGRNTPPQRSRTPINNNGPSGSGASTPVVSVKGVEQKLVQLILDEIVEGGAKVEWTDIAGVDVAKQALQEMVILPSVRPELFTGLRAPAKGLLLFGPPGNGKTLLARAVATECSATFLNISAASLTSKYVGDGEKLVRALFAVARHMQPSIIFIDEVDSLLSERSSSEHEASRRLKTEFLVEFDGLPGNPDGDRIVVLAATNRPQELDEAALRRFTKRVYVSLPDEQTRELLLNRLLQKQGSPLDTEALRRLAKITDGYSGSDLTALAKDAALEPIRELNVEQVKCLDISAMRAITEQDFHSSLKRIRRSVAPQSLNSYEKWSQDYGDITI
Chain of spastin-T692A (aa 209–758) (Q8I0P1 209-758 T692A): as the sequence (Q8I0P1 209-758 Q488V) above, with V280Q, T484A counted along it
Chain of spastin-N527C (aa 209–758) (Q8I0P1 209-758 N527C): as the sequence (Q8I0P1 209-758 Q488V) above, with V280Q, N319C counted along it
Chain of spastin-AAA-T692A (aa 445–758) (Q8I0P1 445-758 T692A): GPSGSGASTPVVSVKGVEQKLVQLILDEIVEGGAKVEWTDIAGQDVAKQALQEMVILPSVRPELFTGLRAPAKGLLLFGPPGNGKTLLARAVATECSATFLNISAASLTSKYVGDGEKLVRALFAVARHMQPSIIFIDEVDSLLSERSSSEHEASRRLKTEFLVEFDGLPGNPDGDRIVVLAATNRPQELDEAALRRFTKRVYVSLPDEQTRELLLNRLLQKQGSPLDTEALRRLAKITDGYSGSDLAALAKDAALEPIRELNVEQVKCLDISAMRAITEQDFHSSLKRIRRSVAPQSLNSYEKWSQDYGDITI
T2 sequence (Q9PUL2 whole entry, the tested form may be a part): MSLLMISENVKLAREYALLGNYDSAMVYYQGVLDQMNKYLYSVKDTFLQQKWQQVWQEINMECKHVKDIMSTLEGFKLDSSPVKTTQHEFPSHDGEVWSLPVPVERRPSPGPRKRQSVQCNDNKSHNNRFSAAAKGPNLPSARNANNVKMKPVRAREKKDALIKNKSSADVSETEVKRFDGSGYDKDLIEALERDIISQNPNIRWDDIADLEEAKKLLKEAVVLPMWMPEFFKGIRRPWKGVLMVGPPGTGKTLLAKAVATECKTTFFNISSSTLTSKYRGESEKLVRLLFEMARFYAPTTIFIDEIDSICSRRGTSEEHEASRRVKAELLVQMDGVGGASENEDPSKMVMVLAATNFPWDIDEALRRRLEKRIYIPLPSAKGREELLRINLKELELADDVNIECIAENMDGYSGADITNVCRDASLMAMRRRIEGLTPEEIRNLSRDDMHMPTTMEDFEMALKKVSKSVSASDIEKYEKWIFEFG
Chain of spastin-AAA-Q488V (aa 445–758) (Q8I0P1 445-758 Q488V): as the sequence (Q8I0P1 445-758 T692A) above, with Q44V, A248T counted along it
Chain of spastin-AAA-N527C (aa 445–758) (Q8I0P1 445-758 N527C): as the sequence (Q8I0P1 445-758 T692A) above, with N83C, A248T counted along it

As to `CNC(=O)c1cccc(Nc2nc(N)n(C(=O)c3c(F)cccc3OC)n2)c1` [compound 4, 3-((5-amino-1-(2-fluoro-6-methoxybenzoyl)-1H-1,2,4-triazol-3-yl)amino)-N-methylbenzamide], in test [1], the IC50 turned out to be 2600 ± 150 nM and the “Change in inhibitor potency, Q488V (N-loop) vs wild-type” value is given as ~ 11 fold. In addition, the “Observed ∆Tm, spastin-AAA-Q488V” value in test [2] was ~ 5.0 °C. For the same compound, in test [3], the “Observed ∆Tm, spastin-AAA-T692A” value was ~ 7.2 °C. Besides, the “Inhibition of steady-state ATPase activity of fidgetin-like 1” value in test [4] was “does not substantially inhibit”. Further, the “Observed ∆Tm, spastin-AAA-N527C” value in test [5] was ~ 4.5 °C. In addition, in test [6], half-maximal inhibition (IC50) required 1110 ± 210 nM and the “Change in inhibitor potency, N527C (P-loop) vs wild-type” value is given as ~ 4 fold. Also, the “Inhibition of steady-state ATPase activity of katanin” value at katanin (Xl-katanin) [7] is on record as “does not substantially inhibit”. The “Observed ∆Tm, spastin-AAA-WT” value in test [8] was ~ 6.7 °C. In addition, in [9], the IC50 is 230 ± 20 nM. Moreover, the “Inhibition of steady-state ATPase activity of spastin” value in test [9] (2 µM compound, 0.5 mM MgATP, n=2) is “potently inhibits”. On VPS4B (Hs-VPS4B), the “Inhibition of steady-state ATPase activity of VPS4B” value was “does not substantially inhibit”. Moreover, in test [10], the IC50 was 220 ± 40 nM and the “Change in inhibitor potency, T692A (sensor-II) vs wild-type” value is given as “did not change the potency”.

Regarding `Nc1nc(Nc2ccc(S(N)(=O)=O)cc2)nn1C(=O)c1c(F)cccc1F` [compound 1, 4-((5-amino-1-(2,6-difluorobenzoyl)-1H-1,2,4-triazol-3-yl)amino)benzenesulfonamide], in [1], the IC50 turned out to be 8900 ± 500 nM and the “Change in inhibitor potency, Q488V (N-loop) vs wild-type” value is reported as “less than 2 fold”. Also, in test [2], the “Observed ∆Tm, spastin-AAA-Q488V” value was ~ 4.5 °C. In addition, the “Observed ∆Tm, spastin-AAA-T692A” value in [3] was ~ 6.2 °C. The “Effect on ATPase activity of spastin” value in test [11] is “blocks the ATPase activity”. Besides, the “Observed ∆Tm, spastin-AAA-N527C” value in test [5] is ~ 4.3 °C. For the same compound, in [6], the IC50 was determined as 6000 ± 1000 nM and the “Change in inhibitor potency, N527C (P-loop) vs wild-type” value is “less than 2 fold”. Besides, in test [12], the “Effect on ATPase activity of fidgetin-like 1” value was “blocks the ATPase activity”. Further, the “Observed ∆Tm, spastin-AAA-WT” value in [8] is ~ 4.5 °C. In addition, the IC50 in test [9] (IC50, inhibition of steady-state ATPase activity of spastin-WT, 0.5 mM MgATP, average ± s.d., n=3) was 5700 nM and 5800 nM. Also, the Mechanism of inhibition result in [9] (range of ATP concentrations, apparent K1/2 for ATP increased, kcat not altered) is on record as “ATP competitive mechanism of inhibition”. At katanin (Xl-katanin) [13], the “Effect on ATPase activity of katanin” value is “blocks the ATPase activity”. Besides, in test [10], it took 900 ± 100 nM to reach half-maximal inhibition (IC50) and the “Change in inhibitor potency, T692A (sensor-II) vs wild-type” value is reported as ~ 7 fold.

On to `Cc1cc2c(C(N)=O)cccc2n1-c1nc2c(c(NCc3ccccc3)n1)COCC2` [CB-5083], for which the “Change in compound potency, T688A vs wild-type VCP/p97” value with human VCP/p97 T688A is recorded as greater than 60 fold.
